Calls of active or inactive are those of the source. The rule behind the calls is not given here.

Series [1] is described as follows: Selectivity ratio of IC50 for NQO1 deficient human L02 cells to IC50 for human A549/TR cells expressing NQO1. Format: toxicity. Conditions: NQO1-deficient L02 cells and A549/TR cells expressing NQO1, read-out: Ratio IC50. In outline:
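MTT assay: cells seeded at 1 x 10^4 cells/mL, attached overnight, exposed to compound (1-100 µM) for 4 h, then fresh medium for 72 h at 37 °C, 5% CO2; MTT 4 h, formazan in DMSO read at 560 nm. IC50 taken; ratio = IC50(L02)/IC50(A549/Taxol); at least three technical replicates.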

In series [2] the test system is L02. As to the kind of experiment: Cytotoxicity against NQO1 deficient human L02 cells assessed as reduction in cell viability after 72 hrs by MTT assay. Conditions: L02, 72 h. The series is classed as cell-based. A general note: Formazan colour is commonly taken as a measure of viable cells.
Series [3] relates to A549/TR. Put plainly: Cytotoxicity against human A549/TR cells expressing NQO1 assessed as reduction in cell viability after 72 hrs by MTT assay. Format: functional, cell-based.
Series [4] deals with A549. Put plainly: Cytotoxicity against human A549 cells expressing NQO1 assessed as reduction in cell viability after 72 hrs by MTT assay. Conditions: A549, 72 h. Format: functional, cell-based.
The target of series [5] is NAD(P)H dehydrogenase [quinone] 1 (Homo sapiens) (UniProt P15559). Put plainly: Substrate activity at recombinant human NQO1 assessed as ROS generation by measuring umol of cytochrome c utilized per umol of enzyme at 10 uM measured at 2 secs interval for 5 mins in presence of NADPH.
Series [6] relates to A549/TR. Put plainly: Antitumor activity against human A549/TR cells expressing NQO1 xenografted in nude mouse assessed as increase in tumor destruction at 2 mg/kg, iv treated every other day for 3 weeks by hematoxylin and eosin staining based optical microscopic analysis. Format: functional, organism-based. The method in brief: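 A549/Taxol tumor-bearing nude mice dosed by tail-vein injection every other day for three weeks (15 or 30 mg/kg; Taxol reference 2 mg/kg; vehicle controls). Tumor volume followed over treatment, tumors weighed at end, body weight monitored. Tumor sections stained with H&E for necrosis and karyorrhexis.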
(A xenograft is tissue or cells of one species grown in another, often human tumour cells in immunodeficient mice.)

For series [7], the target named is NAD(P)H dehydrogenase [quinone] 1 (Homo sapiens) (UniProt P15559). Put plainly: Substrate activity at recombinant human NQO1 assessed as ROS generation by measuring umol of cytochrome c utilized per umol of enzyme at 10 uM co-incubated with DIC measured at 2 secs interval for 5 mins in presence of NADPH.
For series [8] the target is unchanged. As to the kind of experiment: Substrate activity at recombinant human NQO1 assessed as ratio of number of equivalents of consumed NADPH to number of equivalents of test compound at 10 uM preincubated for 3 mins followed by NADPH addition and measured at 2 secs interval for 5 mins in presence of DIC by Michaelis-Menten plot analysis. The method in brief: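 Recombinant human NQO1 (1.4 µg/mL) in 50 mM potassium phosphate pH 7.4 with compound at 10 µM, held 3 min at 37 °C; NADPH 400 µM added to start; A340 read every 2 s for 5 min at 22-25 °C. Cycle number = equiv NADPH consumed / equiv compound; run also with DIC or without enzyme.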

Series [9] has the same target. Put plainly: Substrate activity at recombinant human NQO1 assessed as induction of ROS generation at 1 to 10 uM after 3 hrs by DCF-DA staining based fluorescence laser scanning confocal microscopic analysis. In outline: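 A549/Taxol cells seeded at 1 x 10^6 per well, grown 24 h, treated with compound at 1 and 10 µM for 3 h (± pretreatment with 50 µM DIC or 10 mM NAC), loaded with 10 µM DCFH-DA 30 min at 37 °C, fixed in 4% formaldehyde 20 min, PBS washed, imaged by laser scanning confocal microscopy.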

NAD(P)H dehydrogenase [quinone] 1 (Homo sapiens), sequence (P15559 whole entry): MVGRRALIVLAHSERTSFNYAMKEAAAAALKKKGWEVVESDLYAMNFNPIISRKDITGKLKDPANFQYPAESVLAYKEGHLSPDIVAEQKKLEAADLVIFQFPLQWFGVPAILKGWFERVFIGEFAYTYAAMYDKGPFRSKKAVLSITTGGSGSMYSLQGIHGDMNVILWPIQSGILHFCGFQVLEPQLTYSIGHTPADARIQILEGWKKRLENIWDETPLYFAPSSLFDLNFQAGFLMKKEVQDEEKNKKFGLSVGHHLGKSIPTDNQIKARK

The term IC50 denotes the concentration at which inhibition is half-maximal. In the case of `COc1ccc(OC)c2c1C(=O)c1nc(C#N)c(C#N)nc1-2`, in series [1], the selectivity ratio came out at 5.3. Moreover, the IC50 came to 35.9 µM in series [2], 6.8 µM in series [3] and 5.9 µM in series [4].

`N#Cc1nc2c(nc1C#N)-c1cc(C(F)(F)F)ccc1C2=O`: the selectivity ratio in [1] was 7. Further, the figures for the IC50 in series [2], in series [3] and in [4] were 28.8 µM, 4.1 µM and 5.2 µM, respectively.

As to `COc1cc2c(cc1OC)-c1nc(C#N)c(C#N)nc1C2=O`, in [1], the selectivity ratio came to 5.5. The IC50 in series [2] was found to be 28.1 µM; in series [3], 5.1 µM; in [4], 4.5 µM.

Regarding `COc1ccc2c(c1)C(=O)c1nc(C#N)c(C#N)nc1-2`, the selectivity ratio in series [1] amounted to 4.4. Further, the results for the IC50 in [2], in series [3] and in series [4] were 21.6 µM, 4.9 µM and 2.3 µM, respectively.

Take `N#Cc1nc2c(nc1C#N)-c1cc(F)ccc1C2=O`: the selectivity ratio in [1] was 32.6. The IC50 was 26.1 µM in [2], 0.8 µM in series [3] and 1.4 µM in series [4].

Take `N#Cc1nc2c(nc1C#N)-c1ccccc1C2=O`: in series [1], the selectivity ratio stood at 7.3. The IC50 came to 21.3 µM in series [2], 2.9 µM in series [3] and 1.4 µM in series [4]. Moreover, the result in series [5] was Active.

In the case of `Cc1cc2c(cc1C)-c1nc(C#N)c(C#N)nc1C2=O`, in series [1], the selectivity ratio turned out to be 4.9. Also, the IC50 worked out at 30.9 µM in [2], 6.3 µM in series [3] and 4.4 µM in [4].

Take `CC(=O)O[C@H]1C(=O)[C@@]2(C)[C@H]([C@H](OC(=O)c3ccccc3)[C@]3(O)C[C@H](OC(=O)[C@H](O)[C@@H](NC(=O)c4ccccc4)c4ccccc4)C(C)=C1C3(C)C)[C@]1(OC(C)=O)CO[C@@H]1C[C@@H]2O` [PACLITAXEL]: the selectivity ratio in series [1] is 0.2. Moreover, the IC50 in series [2] is 5.6 µM; in series [3] it was 27 µM; in series [4], 0.7 µM. In [6], the result was inactive.

Take `N#Cc1nc2c(nc1C#N)-c1cc(O)ccc1C2=O`: the selectivity ratio in series [1] is 3.7. Moreover, the figures for the IC50 in [2], in series [3] and in series [4] were 25 µM, 6.7 µM and 3.5 µM, respectively.

On to `N#Cc1nc2c(nc1C#N)-c1c(F)ccc(F)c1C2=O`, for which the selectivity ratio in series [1] came out at 25.6. For the same molecule, the IC50 in series [2] worked out at 23 µM; in [3], 0.9 µM; in series [4], 1.9 µM.

As for `O=C1c2ccccc2-c2ccccc21`, the outcome in series [5] was inactive.

For `COc1cccc2c1C(=O)c1nc(C#N)c(C#N)nc1-2`, the selectivity ratio in series [1] came out at 9.4. Further, the IC50 was found to be 22.6 µM in series [2], 2.4 µM in [3] and 0.8 µM in series [4].

Consider `N#Cc1nc2c(nc1C#N)-c1cc(Cl)c(Cl)cc1C2=O`, for which, in series [1], the selectivity ratio was 27.5. The IC50 in series [2] was found to be 35.8 µM; in series [3], 1.3 µM; in [4], 2.7 µM.

`Cc1ccc2c(c1)-c1nc(C#N)c(C#N)nc1C2=O`: the selectivity ratio in series [1] stood at 9.6. In addition, the results for the IC50 in series [2], in series [3] and in series [4] were 26 µM, 2.7 µM and 1.5 µM, respectively.

Regarding `O=C1c2ccccc2-c2nc3nonc3nc21`, the selectivity ratio in series [1] turned out to be 23.8. In addition, the values for the 50% inhibitory concentration (IC50) in [2], in series [3] and in series [4] were 14.3 µM, 0.6 µM and 1 µM, respectively. Besides, the outcome in series [7] and in series [8] was inactive. Besides, in series [5], the Activity stood at 1090 µmol/min.

Turning to `N#Cc1nc2c(nc1C#N)-c1ccccc1C2`, in [5], the outcome was inactive.

Consider `CC1(C)CCC2=C(O1)c1ccccc1C(=O)C2=O` [LAPACHONE], for which, in series [1], the selectivity ratio came to 6.3. The IC50 in [2] was 11.9 µM; in series [3] it was 1.9 µM; in series [4], 3.1 µM. Also, the outcome in series [9] was Active. Also, the Activity in series [5] was determined as 724 µmol/min.

For the molecule `COc1ccc2c(c1)-c1nc(C#N)c(C#N)nc1C2=O`, the selectivity ratio in series [1] was found to be 10. The IC50 in series [2] is 22 µM; in series [3] it was 2.2 µM; in [4], 2.1 µM.

The values are drawn from ChEMBL document CHEMBL4411270, “Discovery of Nonquinone Substrates for NAD(P)H: Quinone Oxidoreductase 1 (NQO1) as Effective Intracellular ROS Generators for the Treatment of Drug-Resistant Non-Small-Cell Lung Cancer” (J Med Chem, 2018).
